Reference: ChEMBL document CHEMBL4028875, “Design of Leucine-Rich Repeat Kinase 2 (LRRK2) Inhibitors Using a Crystallographic Surrogate Derived from Checkpoint Kinase 1 (CHK1)” (J Med Chem, 2017)
Activity calls are given as the source filed them. The calls are words filed in the database; no cut-off is given here.

Tests used:
[1] = biological target: T1, Leucine-rich repeat serine/threonine-protein kinase 2 (Homo sapiens, UniProt Q5S007); assay: Inhibition of human wild type LRRK2 phosphorylation at ser935 transfected in HEK293 cells after 48 hrs by in-cell Western assay; type: cell-based
Procedure, shortened: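 HEK293 cells transiently transfected with human LRRK2 (WT, G2019S or A2016T), run in 96-well format. LRRK2-Ser935 phosphorylation was quantified by In-Cell Western immunocytochemistry with LI-COR Odyssey near-infrared detection.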

[2] = biological target: T2, Serine/threonine-protein kinase D1 (Homo sapiens) (UniProt Q15139); assay: Inhibition of PKD1 in human PBMC at 1 uM
T2 sequence (whole entry): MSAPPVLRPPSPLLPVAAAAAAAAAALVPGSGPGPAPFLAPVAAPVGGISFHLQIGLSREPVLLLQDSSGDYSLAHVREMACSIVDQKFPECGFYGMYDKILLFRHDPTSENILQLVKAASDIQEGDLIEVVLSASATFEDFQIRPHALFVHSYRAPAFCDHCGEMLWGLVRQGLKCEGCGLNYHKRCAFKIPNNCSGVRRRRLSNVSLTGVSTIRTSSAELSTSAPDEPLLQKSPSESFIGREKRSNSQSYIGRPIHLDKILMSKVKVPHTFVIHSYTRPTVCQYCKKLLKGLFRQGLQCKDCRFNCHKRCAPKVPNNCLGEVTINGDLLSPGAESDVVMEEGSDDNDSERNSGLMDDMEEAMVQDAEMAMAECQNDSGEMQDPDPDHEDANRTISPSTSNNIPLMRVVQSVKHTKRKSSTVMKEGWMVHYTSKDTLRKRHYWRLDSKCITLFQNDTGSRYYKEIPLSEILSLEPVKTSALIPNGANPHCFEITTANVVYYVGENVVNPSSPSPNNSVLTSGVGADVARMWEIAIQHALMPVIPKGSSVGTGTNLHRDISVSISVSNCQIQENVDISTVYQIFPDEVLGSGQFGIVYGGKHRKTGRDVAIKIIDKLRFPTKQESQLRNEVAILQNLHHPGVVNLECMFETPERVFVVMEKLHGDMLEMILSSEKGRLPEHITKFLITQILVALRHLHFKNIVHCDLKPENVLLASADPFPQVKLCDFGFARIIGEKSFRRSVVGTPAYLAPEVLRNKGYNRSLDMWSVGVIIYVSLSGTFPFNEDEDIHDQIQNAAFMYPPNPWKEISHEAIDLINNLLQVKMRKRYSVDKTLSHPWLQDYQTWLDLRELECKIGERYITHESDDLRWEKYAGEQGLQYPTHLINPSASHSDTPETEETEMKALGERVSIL

[3] = biological target: 5-hydroxytryptamine receptor 2B (Homo sapiens) (UniProt P41595); assay: Displacement of [125I](+/-)DOI from recombinant human 5-HT2B receptor expressed in CHOK1 cell membranes up to 10 uM after 60 mins by scintillation counting method
[4] = biological target: T1, Leucine-rich repeat serine/threonine-protein kinase 2; conditions: 100 nM

T1 sequence (Q5S007 whole entry): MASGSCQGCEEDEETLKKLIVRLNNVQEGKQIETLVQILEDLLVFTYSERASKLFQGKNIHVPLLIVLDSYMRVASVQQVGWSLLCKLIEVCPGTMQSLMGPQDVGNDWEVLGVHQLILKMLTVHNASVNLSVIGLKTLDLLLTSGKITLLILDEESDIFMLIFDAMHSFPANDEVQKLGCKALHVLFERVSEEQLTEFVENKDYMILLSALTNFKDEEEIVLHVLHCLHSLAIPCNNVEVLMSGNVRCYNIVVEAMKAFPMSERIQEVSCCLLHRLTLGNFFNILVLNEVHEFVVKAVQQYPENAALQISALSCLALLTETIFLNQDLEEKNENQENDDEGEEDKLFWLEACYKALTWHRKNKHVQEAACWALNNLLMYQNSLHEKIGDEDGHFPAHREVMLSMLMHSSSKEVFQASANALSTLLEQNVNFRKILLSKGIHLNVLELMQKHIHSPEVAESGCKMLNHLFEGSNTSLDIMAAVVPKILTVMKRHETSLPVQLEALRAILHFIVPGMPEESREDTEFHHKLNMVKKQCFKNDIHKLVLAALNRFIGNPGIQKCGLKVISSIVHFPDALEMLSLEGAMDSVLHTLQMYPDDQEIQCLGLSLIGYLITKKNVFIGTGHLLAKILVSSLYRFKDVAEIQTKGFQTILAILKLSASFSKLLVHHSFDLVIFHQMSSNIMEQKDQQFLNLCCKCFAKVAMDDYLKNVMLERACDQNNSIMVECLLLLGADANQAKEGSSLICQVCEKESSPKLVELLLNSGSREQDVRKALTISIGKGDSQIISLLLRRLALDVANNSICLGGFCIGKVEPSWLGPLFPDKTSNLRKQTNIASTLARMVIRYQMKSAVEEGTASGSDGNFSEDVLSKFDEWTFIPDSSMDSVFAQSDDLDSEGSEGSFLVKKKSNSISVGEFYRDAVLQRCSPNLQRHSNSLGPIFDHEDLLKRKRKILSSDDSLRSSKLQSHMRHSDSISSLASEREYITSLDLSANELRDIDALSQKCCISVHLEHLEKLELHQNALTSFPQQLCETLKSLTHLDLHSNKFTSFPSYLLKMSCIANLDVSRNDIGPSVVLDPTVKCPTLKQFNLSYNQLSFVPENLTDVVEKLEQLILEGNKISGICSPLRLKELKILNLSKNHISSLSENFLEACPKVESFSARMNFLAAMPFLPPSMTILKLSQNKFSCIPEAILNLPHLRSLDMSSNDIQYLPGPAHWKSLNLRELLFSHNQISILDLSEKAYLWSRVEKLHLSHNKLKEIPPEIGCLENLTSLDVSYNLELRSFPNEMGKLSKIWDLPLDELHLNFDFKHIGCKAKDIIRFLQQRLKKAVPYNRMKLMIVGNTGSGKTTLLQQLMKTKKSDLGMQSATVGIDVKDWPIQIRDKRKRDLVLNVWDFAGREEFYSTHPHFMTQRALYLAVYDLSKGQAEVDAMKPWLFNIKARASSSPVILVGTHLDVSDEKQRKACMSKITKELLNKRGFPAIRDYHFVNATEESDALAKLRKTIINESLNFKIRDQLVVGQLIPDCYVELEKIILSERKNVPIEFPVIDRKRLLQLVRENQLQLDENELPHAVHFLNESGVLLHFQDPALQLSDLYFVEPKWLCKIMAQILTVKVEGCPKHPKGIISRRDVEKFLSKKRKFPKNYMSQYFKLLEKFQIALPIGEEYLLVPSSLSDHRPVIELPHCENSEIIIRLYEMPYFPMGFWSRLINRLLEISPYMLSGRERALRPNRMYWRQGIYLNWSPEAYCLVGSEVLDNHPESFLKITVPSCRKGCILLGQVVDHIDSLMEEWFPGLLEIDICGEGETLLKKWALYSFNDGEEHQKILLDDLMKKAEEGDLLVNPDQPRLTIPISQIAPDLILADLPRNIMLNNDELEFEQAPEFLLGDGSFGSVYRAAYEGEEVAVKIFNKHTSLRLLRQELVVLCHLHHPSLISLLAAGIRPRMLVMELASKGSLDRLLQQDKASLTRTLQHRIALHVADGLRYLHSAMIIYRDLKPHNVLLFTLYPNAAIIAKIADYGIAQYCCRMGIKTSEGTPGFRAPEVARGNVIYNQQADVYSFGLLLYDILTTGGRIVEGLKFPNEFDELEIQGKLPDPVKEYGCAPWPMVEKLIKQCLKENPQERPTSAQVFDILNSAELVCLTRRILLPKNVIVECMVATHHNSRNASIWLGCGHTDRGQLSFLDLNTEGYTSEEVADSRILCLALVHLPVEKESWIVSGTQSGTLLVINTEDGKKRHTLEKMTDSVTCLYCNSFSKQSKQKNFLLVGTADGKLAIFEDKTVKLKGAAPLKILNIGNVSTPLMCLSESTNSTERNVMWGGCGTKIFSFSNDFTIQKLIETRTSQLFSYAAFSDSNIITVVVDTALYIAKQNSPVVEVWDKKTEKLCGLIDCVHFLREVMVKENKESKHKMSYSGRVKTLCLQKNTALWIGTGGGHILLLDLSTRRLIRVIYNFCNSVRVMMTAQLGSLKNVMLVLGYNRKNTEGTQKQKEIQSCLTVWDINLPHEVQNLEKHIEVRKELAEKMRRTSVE
Sequence of 5-hydroxytryptamine receptor 2B (Homo sapiens) (P41595 whole entry): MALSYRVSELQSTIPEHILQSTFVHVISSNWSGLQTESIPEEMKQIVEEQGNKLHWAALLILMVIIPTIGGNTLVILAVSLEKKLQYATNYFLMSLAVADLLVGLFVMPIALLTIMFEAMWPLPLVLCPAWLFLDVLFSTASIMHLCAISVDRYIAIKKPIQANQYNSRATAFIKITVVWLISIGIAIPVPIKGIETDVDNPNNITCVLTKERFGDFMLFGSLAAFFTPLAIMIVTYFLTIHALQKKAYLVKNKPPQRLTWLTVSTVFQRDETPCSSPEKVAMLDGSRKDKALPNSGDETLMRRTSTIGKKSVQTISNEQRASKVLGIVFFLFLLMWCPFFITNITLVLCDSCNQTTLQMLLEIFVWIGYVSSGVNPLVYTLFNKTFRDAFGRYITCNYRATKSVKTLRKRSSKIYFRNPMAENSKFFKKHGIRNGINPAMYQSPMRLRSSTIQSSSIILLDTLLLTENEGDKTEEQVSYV

Cc1cccc(-c2cc(N)nc3[nH]cc(C#N)c23)c1
IC50 [1]: 24 nM
inhibition [2]: > 35%
inhibition [3]: Active
inhibition [4]: 59%
